Assay results published in ChEMBL document CHEMBL4689842, “EUbOPEN Chemogenomics Library wave 1” (2021).
Several values for one entry are separate records, joined by “and”; a condition that tells them apart may be missing. Equal values may be shown once.

System: Fibroblast
Experiment: Multiplex assay against human fibroblast
Assay type: toxicity, cell-based
Summary of the method: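 Live cells were stained at seeding with Hoechst33342, BioTracker Green Microtubule Cytoskeleton Dye, MitoTracker Red and Annexin V Alexa Fluor 680. Following compound addition, they were imaged on a CQ1 microscope at 37°C and 5% CO2 and gated by CellPathfinder machine learning into Hoechst high-intensity objects or normal cells, with normal cells split into healthy, pyknosed or fragmented nuclei and pyknosed cells into mitotic or apoptotic. Tubulin, mitochondrial-mass and membrane-permeability phenotypes are per cents of healthy-nucleus cells.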

[1] = 12 h, 10 µM, compound concentration 10 uM, replicate 1
[2] = 12 h, 10 µM, compound concentration 10 uM, replicate 2
[3] = 24 h, 10 µM, compound concentration 10 uM, replicate 1
[4] = 24 h, 10 µM, compound concentration 10 uM, replicate 2
[5] = 12 h, 1 µM, compound concentration 1 uM, replicate 1
[6] = 12 h, 1 µM, compound concentration 1 uM, replicate 2
[7] = 24 h, 1 µM, compound concentration 1 uM, replicate 1
[8] = 24 h, 1 µM, compound concentration 1 uM, replicate 2

## Cn1cncc1[C@@](O)(COc1ccc(C#N)cc1-c1ccc(OC(F)(F)F)cc1)c1ccc(C#N)cc1 [A-108]
[1]
  Population Apoptotic (%): 53% and 83%
  Population Fragmented Nuclei (%): 39% and 19%
  Population Healthy Nuclei (%): 44% and 66%
  Population Hoechst High Intensity Objects (%): 15% and 12%
  Population Membrane Permeable-Phenotype (%): 23% and 8%
  Population Mitochondria Different-Phenotype (%): 20% and 7%
  Population Mitotic Cells (%): 46% and 16%
  Population Normal (%): 84% and 87%
  Population Pyknosed Nuclei (%): 15% and 14%
  Total Cell Count: 192 and 337
[2]
  Population Apoptotic (%): 42% and 57%
  Population Fragmented Nuclei (%): 52% and 61%
  Population Healthy Nuclei (%): 34% and 26%
  Population Hoechst High Intensity Objects (%): 32%
  Population Membrane Permeable-Phenotype (%): 0% and 5%
  Population Mitotic Cells (%): 57% and 42%
  Population Normal (%): 67%
  Population Pyknosed Nuclei (%): 12% and 11%
  Population Tubulin-Different-Phenotype (%): 26% and 52%
  Total Cell Count: 82 and 94
[3]
  Population Apoptotic (%): 54% and 58%
  Population Fragmented Nuclei (%): 40% and 16%
  Population Healthy Nuclei (%): 47% and 69%
  Population Hoechst High Intensity Objects (%): 11% and 16%
  Population Membrane Permeable-Phenotype (%): 3% and 7%
  Population Mitotic Cells (%): 45% and 41%
  Population Normal (%): 88% and 83%
  Population Pyknosed Nuclei (%): 14%
  Total Cell Count: 216 and 318
[4]
  Population Apoptotic (%): 50% and 62%
  Population Fragmented Nuclei (%): 50%
  Population Healthy Nuclei (%): 43% and 37%
  Population Hoechst High Intensity Objects (%): 29% and 21%
  Population Membrane Permeable-Phenotype (%): 14% and 16%
  Population Mitochondria Different-Phenotype (%): 66% and 28%
  Population Mitotic Cells (%): 50% and 37%
  Population Normal (%): 70% and 78%
  Population Pyknosed Nuclei (%): 6% and 11%
  Population Tubulin-Different-Phenotype (%): 37% and 52%
  Total Cell Count: 88 and 85

## CC(C)C(=O)Nc1n[nH]c2cc(-c3cccc(NS(=O)(=O)C4CC4)c3)ccc12
[5]
  Population Apoptotic (%): 85% and 80%
  Population Fragmented Nuclei (%): 36% and 25%
  Population Healthy Nuclei (%): 36% and 58%
  Population Hoechst High Intensity Objects (%): 13% and 11%
  Population Membrane Permeable-Phenotype (%): 8% and 7%
  Population Mitochondria Different-Phenotype (%): 0% and 6%
  Population Mitotic Cells (%): 14% and 20%
  Population Normal (%): 86% and 88%
  Population Pyknosed Nuclei (%): 26%
  Population Tubulin-Different-Phenotype (%): 6% and 2%
  Total Cell Count: 151 and 184
[6]
  Population Apoptotic (%): 100% and 50%
  Population Fragmented Nuclei (%): 56% and 43%
  Population Healthy Nuclei (%): 38% and 40%
  Population Hoechst High Intensity Objects (%): 34% and 18%
  Population Normal (%): 65% and 81%
  Population Pyknosed Nuclei (%): 6% and 15%
  Population Tubulin-Different-Phenotype (%): 15% and 30%
  Total Cell Count: 76 and 79
[7]
  Population Apoptotic (%): 65% and 60%
  Population Fragmented Nuclei (%): 40% and 28%
  Population Healthy Nuclei (%): 42% and 54%
  Population Hoechst High Intensity Objects (%): 8% and 9%
  Population Membrane Permeable-Phenotype (%): 17% and 7%
  Population Mitochondria Different-Phenotype (%): 1% and 2%
  Population Mitotic Cells (%): 34% and 39%
  Population Normal (%): 91% and 90%
  Population Pyknosed Nuclei (%): 17%
  Population Tubulin-Different-Phenotype (%): 8% and 4%
  Total Cell Count: 144 and 207
[8]
  Population Apoptotic (%): 42% and 33%
  Population Fragmented Nuclei (%): 47% and 51%
  Population Healthy Nuclei (%): 41% and 36%
  Population Hoechst High Intensity Objects (%): 23% and 22%
  Population Membrane Permeable-Phenotype (%): 15% and 11%
  Population Mitochondria Different-Phenotype (%): 15% and 0%
  Population Mitotic Cells (%): 57% and 66%
  Population Normal (%): 76% and 77%
  Population Pyknosed Nuclei (%): 11% and 12%
  Population Tubulin-Different-Phenotype (%): 11% and 22%
  Total Cell Count: 82 and 63

## C=CC(=O)Nc1cc2c(Nc3ccc(F)c(Cl)c3)ncnc2cc1OCCCN1CCOCC1.Cl.Cl [CANERTINIB DIHYDROCHLORIDE]
[5]
  Population Apoptotic (%): 73%
  Population Fragmented Nuclei (%): 35%
  Population Healthy Nuclei (%): 53%
  Population Hoechst High Intensity Objects (%): 29%
  Population Membrane Permeable-Phenotype (%): 28%
  Population Mitochondria Different-Phenotype (%): 21%
  Population Mitotic Cells (%): 26%
  Population Normal (%): 70%
  Population Pyknosed Nuclei (%): 10%
  Population Tubulin-Different-Phenotype (%): 83%
  Total Cell Count: 198
[6]
  Population Apoptotic (%): 100%
  Population Fragmented Nuclei (%): 58%
  Population Healthy Nuclei (%): 35%
  Population Hoechst High Intensity Objects (%): 39%
  Population Membrane Permeable-Phenotype (%): 20%
  Population Mitochondria Different-Phenotype (%): 66%
  Population Mitotic Cells (%): 0%
  Population Normal (%): 60%
  Population Pyknosed Nuclei (%): 5%
  Population Tubulin-Different-Phenotype (%): 91%
  Total Cell Count: 110
[1]
  Population Apoptotic (%): 56%
  Population Fragmented Nuclei (%): 35%
  Population Healthy Nuclei (%): 45%
  Population Hoechst High Intensity Objects (%): 13%
  Population Mitotic Cells (%): 43%
  Population Normal (%): 86%
  Population Pyknosed Nuclei (%): 18%
  Population Tubulin-Different-Phenotype (%): 20%
  Total Cell Count: 227
[2]
  Population Apoptotic (%): 57%
  Population Fragmented Nuclei (%): 60%
  Population Healthy Nuclei (%): 31%
  Population Hoechst High Intensity Objects (%): 43%
  Population Membrane Permeable-Phenotype (%): 10%
  Population Mitochondria Different-Phenotype (%): 10%
  Population Mitotic Cells (%): 42%
  Population Normal (%): 56%
  Population Pyknosed Nuclei (%): 7%
  Population Tubulin-Different-Phenotype (%): 27%
  Total Cell Count: 160
[7]
  Population Apoptotic (%): 71%
  Population Fragmented Nuclei (%): 26%
  Population Healthy Nuclei (%): 38%
  Population Hoechst High Intensity Objects (%): 41%
  Population Membrane Permeable-Phenotype (%): 19%
  Population Mitochondria Different-Phenotype (%): 51%
  Population Mitotic Cells (%): 28%
  Population Normal (%): 58%
  Population Pyknosed Nuclei (%): 35%
  Population Tubulin-Different-Phenotype (%): 64%
  Total Cell Count: 137
[8]
  Population Apoptotic (%): 100%
  Population Fragmented Nuclei (%): 59%
  Population Healthy Nuclei (%): 26%
  Population Hoechst High Intensity Objects (%): 39%
  Population Membrane Permeable-Phenotype (%): 23%
  Population Mitochondria Different-Phenotype (%): 76%
  Population Mitotic Cells (%): 0%
  Population Normal (%): 60%
  Population Pyknosed Nuclei (%): 14%
  Population Tubulin-Different-Phenotype (%): 61%
  Total Cell Count: 81
[3]
  Population Apoptotic (%): 79%
  Population Fragmented Nuclei (%): 36%
  Population Healthy Nuclei (%): 50%
  Population Hoechst High Intensity Objects (%): 12%
  Population Membrane Permeable-Phenotype (%): 1%
  Population Mitochondria Different-Phenotype (%): 10%
  Population Mitotic Cells (%): 20%
  Population Normal (%): 87%
  Population Pyknosed Nuclei (%): 12%
  Population Tubulin-Different-Phenotype (%): 11%
  Total Cell Count: 220
[4]
  Population Apoptotic (%): 50%
  Population Fragmented Nuclei (%): 73%
  Population Healthy Nuclei (%): 20%
  Population Hoechst High Intensity Objects (%): 44%
  Population Membrane Permeable-Phenotype (%): 5%
  Population Mitochondria Different-Phenotype (%): 16%
  Population Mitotic Cells (%): 50%
  Population Normal (%): 55%
  Population Pyknosed Nuclei (%): 6%
  Population Tubulin-Different-Phenotype (%): 33%
  Total Cell Count: 159
